The values that follow come from ChEMBL document CHEMBL1933033, “Cytotoxic withanolide constituents of Physalis longifolia” (J Nat Prod, 2011).

A short description of test [1]: Cytotoxicity against human MDA1986 cells after 72 hrs by MTS assay. It is filed as functional, cell-based. The following applies: MDA1986, 72 h. Summed up:
(§1)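 MTS viability assay on HNSCC (JMAR, MDA-1986), melanoma (B16F10, SKMEL-28) and normal fetal fibroblast (MRC-5) cells. Pure compounds tested at ten concentrations from 50 nM to 20 μM. IC50 values derived from the concentration series.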

The subject of the next test is SK-MEL-28. The test is described as follows: Cytotoxicity against human SK-MEL-28 cells after 72 hrs by MTS assay. The format is functional, cell-based. The settings on record: SK-MEL-28, 72 h. In outline: as §1
In the next test the test system is B16-F10. In words: Cytotoxicity against mouse B16F10 cells after 72 hrs by MTS assay. The following applies: B16-F10, 72 h. It is filed as functional, cell-based. Summed up:
as §1

A short description of test [2]: Cytotoxicity against human […] cells after 72 hrs by MTS assay. The format is cell-based. Summed up: as §1
Test [3] in a line: Cytotoxicity against human JMAR cells after 72 hrs by MTS assay. The format is functional, cell-based. Summed up: as §1

With `CC1=C(CO)C(=O)O[C@@H]([C@@H](C)[C@H]2CC[C@H]3[C@@H]4C[C@H]5O[C@]56[C@@H](O)C=CC(=O)[C@]6(CO)[C@H]4CC[C@]23C)C1`, the IC50 was 3.3 µM in test [1]; 5.1 µM in the test with SK-MEL-28; above 10 µM in the test with B16-F10; above 10 µM in test [2]; 5.3 µM in test [3].
Turning to `CC(=O)OCC1=C(C)C[C@H]([C@@H](C)[C@H]2CC[C@H]3[C@@H]4C[C@H]5O[C@]56[C@@H](OC(C)=O)C=CC(=O)[C@]6(COC(C)=O)[C@H]4CC[C@]23C)OC1=O`, the IC50 in test [1] was 0.91 µM; with SK-MEL-28, 0.54 µM; in the test with B16-F10, 0.067 µM; in test [2], 0.58 µM; in test [3], 0.16 µM.
On the same counts, the results for `CC(=O)OCC1=C(C)C[C@H]([C@@H](C)[C@H]2CC[C@H]3[C@@H]4C[C@H]5O[C@]56[C@@H](OC(C)=O)C=CC(=O)[C@]6(CO)[C@H]4CC[C@]23C)OC1=O` are 2.2 µM, 0.81 µM, 0.098 µM, 0.41 µM and 0.14 µM.
For `CC(=O)OC[C@]12C(=O)C=C[C@H](OC(C)=O)[C@]13O[C@@H]3C[C@H]1[C@@H]3CC[C@H]([C@H](C)[C@H]4CC(C)=C(C)C(=O)O4)[C@@]3(C)CC[C@@H]12` the same measures were 0.11 µM, 0.27 µM, 0.13 µM, 0.51 µM and 0.24 µM.
As for `CC(=O)OC[C@]12C(=O)C=C[C@H](O)[C@]13O[C@@H]3C[C@H]1[C@@H]3CC[C@H]([C@H](C)[C@H]4CC(C)=C(C)C(=O)O4)[C@@]3(C)CC[C@@H]12`, the IC50 was 0.49 µM in test [1]; 0.64 µM with SK-MEL-28; 0.19 µM in the test with B16-F10; 0.16 µM in test [2]; 0.12 µM in test [3].
Turning to `CC1=C(CO)C(=O)O[C@@H]([C@@H](C)[C@H]2CC[C@H]3[C@@H]4C[C@H]5O[C@]56[C@@H](O)C=CC(=O)[C@]6(CO)[C@H]4[C@@H](O)C[C@]23C)C1`, the IC50 in test [1] stood at 2.6 µM; in the test on SK-MEL-28, 3 µM; with B16-F10 it was 0.49 µM; in test [2] it was 3.6 µM; in test [3] it was 0.77 µM.
As for `CO[C@H]1CC(=O)[C@]2(C)[C@H]3CC[C@]4(C)[C@@H]([C@H](C)[C@H]5CC(C)=C(CO)C(=O)O5)CC[C@H]4[C@@H]3C[C@H]3O[C@]32[C@H]1O`, the IC50 (in test [1]; with SK-MEL-28; in the test with B16-F10; in test [2]; in test [3]) was above 10 µM throughout.
Take `CC1=C(CO)C(=O)O[C@@H]([C@@H](C)[C@H]2CC[C@H]3[C@@H]4C[C@H]5O[C@]56[C@@H](O)CCC(=O)[C@]6(C)[C@H]4CC[C@]23C)C1`: the IC50 (in test [1]; in the test with SK-MEL-28; in the test on B16-F10; in test [2]; in test [3]) was above 10 µM each time.
Regarding `CC1=C(CO)C(=O)O[C@@H]([C@@H](C)[C@H]2CC[C@H]3[C@@H]4C[C@@H]5O[C@@H]6CC(=O)[C@](C)([C@H]4CC[C@]23C)[C@@]5(O)[C@H]6O)C1`, the IC50 (in test [1]; in the test on SK-MEL-28; in the test on B16-F10; in test [2]; in test [3]) was above 10 µM in each case.
For `CC1=C(CO)C(=O)O[C@@H]([C@@H](C)[C@H]2CC[C@H]3[C@@H]4C[C@H]5O[C@]56[C@@H](O)[C@@H](OS(=O)(=O)O)CC(=O)[C@]6(C)[C@H]4CC[C@]23C)C1`, the IC50 in test [1] was 0.27 µM; with SK-MEL-28, 5.1 µM; in the test with B16-F10, 0.18 µM; in test [2] it was 1.4 µM; in test [3], 0.48 µM.
Consider `CC1=C(CO[C@@H]2O[C@H](CO)[C@@H](O)[C@H](O)[C@H]2O)C(=O)O[C@@H]([C@@H](C)[C@H]2CC[C@H]3[C@@H]4C[C@H]5O[C@]56[C@@H](O)C=CC(=O)[C@]6(C)[C@H]4CC[C@]23C)C1` [SITOINDOSIDE IX], for which the IC50 is above 10 µM in test [1]; 8.3 µM with SK-MEL-28; 3.7 µM with B16-F10; 5.2 µM in test [2]; 4.2 µM in test [3].
For `CC1=C(CO)C(=O)O[C@@H]([C@@H](C)[C@H]2CC[C@H]3[C@@H]4C[C@H]5O[C@]56[C@@H](O)[C@@H](O)CC(=O)[C@]6(C)[C@H]4CC[C@]23C)C1` [VISCOSALACTONE B], the IC50 (in test [1]; in the test with SK-MEL-28; in the test with B16-F10; in test [2]; in test [3]) was above 10 µM in each case.
For `CC1=C(CO)C(=O)O[C@@H]([C@@H](C)[C@H]2CC[C@H]3[C@@H]4C[C@H]5O[C@]56[C@@H](O)C=CC(=O)[C@]6(C)[C@H]4CC[C@]23C)C1` [WITHAFERIN A], the IC50 turned out to be 0.8 µM in test [1]; 4 µM in the test on SK-MEL-28; 0.29 µM in the test with B16-F10; 0.2 µM in test [2]; 2 µM in test [3].
On to `CC1=C(C)C(=O)O[C@@H]([C@@H](C)[C@H]2CC[C@H]3[C@@H]4C[C@H]5O[C@]56[C@@H](O)C=CC(=O)[C@]6(CO)[C@H]4CC[C@]23C)C1` [WITHALONGOLIDE B], for which the IC50 turned out to be 1.3 µM in test [1]; 3.9 µM in the test with SK-MEL-28; 0.2 µM in the test with B16-F10; 0.4 µM in test [2]; 0.17 µM in test [3].
For the molecule `CO[C@H]1CC(=O)[C@]2(CO)[C@H]3CC[C@]4(C)[C@@H]([C@H](C)[C@H]5CC(C)=C(CO)C(=O)O5)CC[C@H]4[C@@H]3C[C@H]3O[C@]32[C@H]1O` [WITHALONGOLIDE D], the IC50 in test [1] was above 10 µM; in the test with SK-MEL-28, 9.3 µM; in the test with B16-F10 it was 3.2 µM; in test [2], 6.5 µM; in test [3], 4.7 µM.
Regarding `CO[C@H]1CC(=O)[C@]2(C)[C@@H]3[C@@H](C[C@H]4O[C@]42[C@H]1O)[C@@H]1CC[C@H]([C@H](C)[C@H]2CC(C)=C(CO)C(=O)O2)[C@@]1(C)C[C@@H]3O` [WITHALONGOLIDE E], the IC50 in test [1] is 8.3 µM; in the test on SK-MEL-28 it was above 10 µM; in the test on B16-F10 it was 5.6 µM; in test [2] it was 7.3 µM; in test [3], above 10 µM.
Regarding `CC1=C(CO)C(=O)O[C@@H]([C@@H](C)[C@H]2CC[C@H]3[C@@H]4CC=C5C=CC(=O)[C@]5(C)[C@H]4CC[C@]23C)C1` [WITHALONGOLIDE F], the half-inhibitory concentration (IC50) (in test [1]; in the test on SK-MEL-28; in the test on B16-F10; in test [2]; in test [3]) was above 10 µM in each case.
As for `CC1=C(CO)C(=O)O[C@@H]([C@@H](C)[C@H]2CC[C@H]3[C@@H]4C[C@H]5O[C@]56[C@@H](O)[C@@H](OS(=O)(=O)O)CC(=O)[C@]6(CO)[C@H]4CC[C@]23C)C1` [WITHALONGOLIDE G], the IC50 stood at 2 µM in test [1]; 4.8 µM in the test with SK-MEL-28; 1.3 µM in the test on B16-F10; 3.3 µM in test [2]; 2.3 µM in test [3].
For the molecule `CC1=C(CO[C@@H]2O[C@H](CO)[C@@H](O[C@@H]3O[C@@H](C)[C@H](O)[C@@H](O)[C@H]3O)[C@H](O)[C@H]2O)C(=O)O[C@@H]([C@@H](C)[C@H]2CC[C@H]3[C@@H]4C[C@H]5O[C@]56[C@@H](O)C=CC(=O)[C@]6(C)[C@H]4CC[C@]23C)C1` [WITHALONGOLIDE H], the IC50 in test [1] was 8.1 µM; with SK-MEL-28 it was above 10 µM; in the test on B16-F10 it was above 10 µM; in test [2], 8.7 µM; in test [3] it was 8.2 µM.
`CC1=C(CO)C(=O)O[C@@H]([C@@H](C)[C@H]2CC[C@H]3[C@@H]4CC=C5C[C@@H](O[C@@H]6O[C@H](CO)[C@@H](O)[C@H](O)[C@H]6O)CC(=O)[C@]5(CO)[C@H]4CC[C@]23C)C1` [WITHALONGOLIDE I]: the IC50 (in test [1]; in the test with SK-MEL-28; in the test with B16-F10; in test [2]; in test [3]) was above 10 µM throughout.
`CC1=C(CO[C@@H]2O[C@H](CO)[C@@H](O)[C@H](O)[C@H]2O)C[C@H]([C@@H](C)[C@H]2CC[C@H]3[C@@H]4CC=C5C[C@@H](O)C[C@H](O)[C@]5(CO)[C@H]4CC[C@]23C)OC1=O` [WITHALONGOLIDE J]: the IC50 (in test [1]; in the test on SK-MEL-28; in the test with B16-F10; in test [2]; in test [3]) was above 10 µM throughout.
Regarding `CC1=C(CO[C@@H]2O[C@H](CO)[C@@H](O)[C@H](O)[C@H]2O)C[C@H]([C@@H](C)[C@H]2CC[C@H]3[C@@H]4C[C@H](O)C5=C(C(=O)C[C@H](O)C5)[C@H]4CC[C@]23C)OC1=O` [WITHALONGOLIDE L], the IC50 (in test [1]; in the test on SK-MEL-28; in the test on B16-F10; in test [2]; in test [3]) was above 10 µM in each case.
